These results are taken from ChEMBL document CHEMBL4382263, “Spirostaphylotrichin X from a Marine-Derived Fungus as an Anti-influenza Agent Targeting RNA Polymerase PB2” (J Nat Prod, 2018).

As a reminder, the Kd is the equilibrium constant for the complex coming apart. Low readings indicate a tighter complex, high ones a looser complex. As usually defined, the IC50 is the concentration at which inhibition is half-maximal. For orientation: MIC means the least concentration at which growth counts as inhibited. As usually defined, the CC50 is the concentration giving 50% cytotoxicity. Higher therefore signals better tolerance by the cells.

Data set [1] addresses Polymerase basic protein 2 (Influenza A virus (strain A/Puerto Rico/8/1934 H1N1), UniProt P03428). Put plainly: Binding affinity to Influenza A virus RNA polymerase PB2 by SPR assay. In a few lines:
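PB2-cap protein (0.5 μM) immobilised on CM5 chip at pH 5.0. Compound injected at 7.8–125 nM for 180 s at 50 μL/min, 25 °C; chip regenerated with 50 mM NaOH. KD from fitted sensorgrams; reference compound included.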
(In general: In SPR one partner is held on a chip, and binding of the other changes the refractive index at the surface.)

The test system of data set [2] is Influenza A virus (A/Puerto Rico/8/1934(H1N1)). Put plainly: Inhibition of RNA-dependent RNA polymerase in Influenza A virus (A/PR/8/34(H1N1)) infected in human 293T cells assessed as reduction in viral RNA level at 10 uM measured at 3 and 6 hrs post infection by RT-PCR method. Type of data set: cell-based.
The test system of another data set is OS-RC-2. Description: Cytotoxicity against human OS-RC2 cells by MTT assay. It is filed as functional, cell-based. (In general: Tetrazolium dyes change colour on reduction, which living cells bring about.)
Data set [3] has as its system Influenza A virus. Put plainly: Antiviral activity against Influenza A virus (A/PR/8/34(H1N1)) infected in MDCK cells assessed as reduction in virus-induced cytopathic effect by MTT assay. Type of data set: functional, organism-based. Conditions: A/Puerto Rico/8/1934(H1N1). In a few lines:
(§1)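 MTT-based cytopathic-effect reduction assay in MDCK cells. Run in triplicate; IC50 reported as mean ± SD.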

For a further data set, the system named is Staphylococcus aureus. Put plainly: Antibacterial activity against Staphylococcus aureus subsp. aureus Rosenbach ATCC 25923. It is filed as functional.
In a further data set the test system is HepG2. Description: Cytotoxicity against human HepG2 cells by MTT assay. Type of data set: functional, cell-based.
Data set [4] has as its system Erysipelothrix rhusiopathiae. Description: Antibacterial activity against Erysipelothrix rhusiopathiae ATCC 19414. It is filed as functional.
In another data set the test system is ACHN. Put plainly: Cytotoxicity against human ACHN cells by MTT assay. Type of data set: functional, cell-based.
The subject of the next data set is Escherichia coli. Put plainly: Antibacterial activity against Escherichia coli ATCC 25922. Type of data set: functional.
A further data set relates to 786-0. Description: Cytotoxicity against human 786-O cells by MTT assay. Type of data set: functional, cell-based.
The test system of another data set is Cynodon dactylon. Description: Inhibition of seed germination in Cynodon dactylon at 100 ug/ml after 7 days. It is filed as functional, organism-based. A digest of the protocol:
(§2)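 Ten surface-sterilised seeds per well on agar. Test solution at 100 μg/mL in 5% EtOH added; three wells per sample. Incubated at 20 °C, 12:12 h photoperiod, 7 days; germination scored.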

A short description of data set [5]: Antibacterial activity against Pasteurella multocida subsp. multocida ATCC 43137. It is filed as functional.
A further data set concerns SGC-7901. Description: Cytotoxicity against human SGC7901 cells by MTT assay. It is filed as functional, cell-based.
For another data set, the system named is Arabidopsis thaliana. Put plainly: Inhibition of seed germination in Arabidopsis thaliana at 100 ug/ml after 7 days. Type of data set: functional, organism-based. In a few lines:
as §2

Data set [6] deals with Influenza A virus. Put plainly: Antiviral activity against Influenza A virus (A/PR/8/34(H1N1)) infected in MDCK cells assessed as reduction in virus-induced cytopathic effect co-treated with viral infection for 30 mins and measured after 48 hrs by MTT assay. It is filed as functional, organism-based. Particulars: A/Puerto Rico/8/1934(H1N1). A digest of the protocol: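 Entire-infection: virus–compound mixture (PR8, MOI 0.01, 30 min at 37 °C) added to MDCK cells. Unabsorbed virus removed; fresh medium with 1 μg/mL TPCK-trypsin plus compound added. Viability by MTT after 48 h.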

Data set [7] has as its system Influenza A virus. Description: Antiviral activity against Influenza A virus (A/PR/8/34(H1N1)) infected in MDCK cells assessed as reduction in plaque formation after 72 hrs by crystal violet staining based assay. It is filed as functional, organism-based. Conditions: A/Puerto Rico/8/1934(H1N1). A digest of the protocol:
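MDCK monolayers infected with PR8 at MOI 0.005 for 1 h at 37 °C. Overlay of serum-free MEM with serially diluted compound, 2% microcrystalline cellulose and 1.5 μg/mL trypsin. After 72 h, cells fixed and stained with 4% paraformaldehyde/2% crystal violet for 20 min; plaques assessed.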

The subject of data set [8] is Influenza A virus. Description: Antiviral activity against Influenza A virus (A/PR/8/34(H1N1)) infected in MDCK cells assessed as reduction in viral NP protein expression after 24 hrs by DAPI staining based fluorescence microscopic method. Type of data set: functional, organism-based. Particulars: A/Puerto Rico/8/1934(H1N1). In a few lines:
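MDCK cells infected at MOI 0.01 for 1 h, then given increasing concentrations for 24 h. Fixed in 4% paraformaldehyde and blocked with 3% BSA. Stained with anti-NP (1:200, overnight, 4 °C), then FITC secondary (4 h, RT); DAPI nuclear stain; fluorescence microscopy.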

The next data set has as its system Influenza A virus H3N2. Put plainly: Antiviral activity against Influenza A virus (A/Aichi/2/68(H3N2)) infected in MDCK cells assessed as reduction in virus-induced cytopathic effect by MTT assay. It is filed as functional, organism-based. Conditions: A/Aichi/2/1968(H3N2). A digest of the protocol:
as §1
A general note: Cytopathic effects are the visible damage that an infection or toxin causes in cultured cells.

Data set [9] relates to Influenza A virus. Put plainly: Antiviral activity against Influenza A virus (A/PR/8/34(H1N1)) infected in MDCK cells assessed as reduction in virus-induced cytopathic effect treated post viral infection for 1 hr and measured after 48 hrs by MTT assay. Conditions: A/Puerto Rico/8/1934(H1N1). Type of data set: functional, organism-based. A digest of the protocol: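 Postinfection: infected MDCK cells given increasing concentrations for 1 h at 37 °C, then medium replaced. Viability by MTT after a further 48 h.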

In data set [10] the test system is Influenza A virus. Put plainly: Antiviral activity against Influenza A virus (A/PR/8/34(H1N1)) infected in MDCK cells assessed as reduction in viral NP protein expression after 24 hrs by Western blot method. Conditions: A/Puerto Rico/8/1934(H1N1). Type of data set: functional, organism-based. In a few lines:
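MDCK monolayers infected with PR8 at MOI 0.01 for 1 h at 37 °C, then given serial dilutions. At 24 h, lysates equalised for protein and run on 10% SDS-PAGE. NP detected with anti-NP (1:1000) and HRP secondary, β-actin as loading control; ECL read-out.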

In data set [11] the target is Hemagglutinin (Influenza A virus (A/Puerto Rico/8/1934(H1N1))) (UniProt P03452). Put plainly: Inhibition of Influenza A virus (A/PR/8/34(H1N1)) HA-mediated chicken erythrocytes hemagglutination preincubated for 30 mins followed by erythrocytes addition and measured for 1 hr. In a few lines: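 Twofold serial compound dilutions mixed with PR8 at different titres for 30 min at RT. 0.5% chicken erythrocytes added; read after 1 h at 37 °C. Virus diluent without compound as negative control, PBS as blank.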

Data set [12] addresses Neuraminidase (Influenza A virus (A/Puerto Rico/8/1934(H1N1))) (UniProt P03468). Description: Inhibition of Influenza A virus (A/PR/8/34(H1N1)) NA assessed as reduction in viral particle release using 2-(4-methylumbelliferyl)-alpha-D-N-acetylneuraminic acid sodium as substrate preincubated for 30 mins followed by substrate addition and measured for 1 hr by fluorescence assay. In a few lines: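 PR8 in reaction buffer mixed with twofold-diluted compound for 30 min at 37 °C. 20 μM MUNANA substrate added for 1 h at 37 °C; stopped with 14 mM NaOH. 4-MU fluorescence read at ex 340/em 440 nm.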

Data set [13] deals with Influenza A virus. Put plainly: Antiviral activity against Influenza A virus (A/PR/8/34(H1N1)) infected in MDCK cells assessed as reduction in viral HA mRNA expression after 24 hrs by qRT-PCR method. Type of data set: functional, organism-based. Particulars: A/Puerto Rico/8/1934(H1N1). In a few lines: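 Infected MDCK cells treated with a concentration series for 24 h. Total RNA reverse-transcribed; viral HA mRNA quantified by qRT-PCR with GAPDH as internal control. Triplicate, mean ± SD.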

Data set [14] addresses Polymerase basic protein 2 (Influenza A virus (strain A/Puerto Rico/8/1934 H1N1)) (UniProt P03428). Put plainly: Inhibition of fluorescently-labeled m7GTP binding to Influenza A virus RNA polymerase PB2 preincubated for 15 mins followed by m7GTP addition measured after 1 hr by HTRF assay. In a few lines:
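PB2 protein preincubated with compound at different concentrations for 15 min at RT. Premixed fluorescent probe (m7GTP cap analogue) added; HTRF read after 1 h. Three independent experiments, mean ± SD.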

In data set [15] the test system is Influenza A virus. Put plainly: Antiviral activity against Influenza A virus isolate 690 (H3) infected in MDCK cells assessed as reduction in virus-induced cytopathic effect by MTT assay. It is filed as functional, organism-based. A digest of the protocol:
as §1

Data set [16] relates to Influenza A virus. Description: Antiviral activity against Influenza A virus (A/PR/8/34(H1N1)) infected in MDCK cells assessed as reduction in viral HA mRNA level at 10 uM measured 10 hrs post infection by qRT-PCR analysis. Type of data set: functional, organism-based. Conditions: Influenza A virus (A/Puerto Rico/8/1934(H1N1)). In a few lines: (§3)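 Compound added to PR8-infected MDCK cells at defined time points covering the first replication cycle. At 10 h postinfection, NP measured by Western blot and HA mRNA by quantitative RT-PCR.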

Data set [17] is described as follows: Cytotoxicity against MDCK cells by MTT assay. Type of data set: cell-based, Canis lupus familiaris. Conditions: dog. A digest of the protocol: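 MDCK viability measured by MTT at concentrations up to 200 μM. Run in triplicate; CC50 reported.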
Data set [18] relates to Influenza A virus. Put plainly: Antiviral activity against Influenza A virus (A/PR/8/34(H1N1)) infected in MDCK cells assessed as reduction in virus-induced cytopathic effect pretreated with virus for 30 mins followed by viral infection incubated for 30 mins and measured after 48 hrs by MTT assay. Type of data set: functional, organism-based. Particulars: A/Puerto Rico/8/1934(H1N1). A digest of the protocol:
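Preinfection: PR8 (MOI 0.01) mixed with compound for 30 min at 37 °C, then added to MDCK cells for 30 min. Medium replaced with fresh medium containing 1 μg/mL TPCK-trypsin. Viability by MTT after a further 48 h.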

For data set [19], the system named is Influenza A virus. Description: Antiviral activity against Influenza A virus (A/PR/8/34(H1N1)) infected in MDCK cells assessed as reduction in viral NP production at 10 uM measured 10 hrs post infection by Western blot analysis. Type of data set: functional, organism-based. Particulars: Influenza A virus (A/Puerto Rico/8/1934(H1N1)). In a few lines: as §3

Data set [20] concerns Influenza A virus. Description: Antiviral activity against Influenza A virus (A/FM-1/1/47(H1N1)) infected in MDCK cells assessed as reduction in virus-induced cytopathic effect by MTT assay. Type of data set: functional, organism-based. Conditions: A/Fort Monmouth/1/1947(H1N1). A digest of the protocol:
as §1

Active and inactive are the calls of the source. No cut-off for these calls is given here.

Sequence of Polymerase basic protein 2 (P03428 whole entry): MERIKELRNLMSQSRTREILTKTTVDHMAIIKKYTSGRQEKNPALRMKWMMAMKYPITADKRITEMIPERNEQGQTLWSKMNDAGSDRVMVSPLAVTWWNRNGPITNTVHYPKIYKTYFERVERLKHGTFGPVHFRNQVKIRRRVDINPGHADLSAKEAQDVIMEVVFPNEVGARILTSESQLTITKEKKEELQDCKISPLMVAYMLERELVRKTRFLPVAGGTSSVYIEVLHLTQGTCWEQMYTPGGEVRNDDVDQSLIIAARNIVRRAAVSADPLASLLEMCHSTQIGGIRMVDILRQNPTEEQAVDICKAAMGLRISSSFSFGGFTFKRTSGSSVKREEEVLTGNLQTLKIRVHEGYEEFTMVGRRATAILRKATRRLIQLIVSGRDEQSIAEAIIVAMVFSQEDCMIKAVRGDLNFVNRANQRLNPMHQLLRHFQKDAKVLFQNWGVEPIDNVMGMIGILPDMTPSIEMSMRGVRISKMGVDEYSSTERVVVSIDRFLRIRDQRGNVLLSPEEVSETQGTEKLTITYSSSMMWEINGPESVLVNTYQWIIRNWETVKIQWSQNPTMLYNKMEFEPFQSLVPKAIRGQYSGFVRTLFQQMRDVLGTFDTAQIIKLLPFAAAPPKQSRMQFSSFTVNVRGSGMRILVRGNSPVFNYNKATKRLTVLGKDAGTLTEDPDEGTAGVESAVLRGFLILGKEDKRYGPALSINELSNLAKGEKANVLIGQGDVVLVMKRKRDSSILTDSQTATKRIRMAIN
Sequence of Neuraminidase (Influenza A virus (A/Puerto Rico/8/1934(H1N1))) (P03468 whole entry): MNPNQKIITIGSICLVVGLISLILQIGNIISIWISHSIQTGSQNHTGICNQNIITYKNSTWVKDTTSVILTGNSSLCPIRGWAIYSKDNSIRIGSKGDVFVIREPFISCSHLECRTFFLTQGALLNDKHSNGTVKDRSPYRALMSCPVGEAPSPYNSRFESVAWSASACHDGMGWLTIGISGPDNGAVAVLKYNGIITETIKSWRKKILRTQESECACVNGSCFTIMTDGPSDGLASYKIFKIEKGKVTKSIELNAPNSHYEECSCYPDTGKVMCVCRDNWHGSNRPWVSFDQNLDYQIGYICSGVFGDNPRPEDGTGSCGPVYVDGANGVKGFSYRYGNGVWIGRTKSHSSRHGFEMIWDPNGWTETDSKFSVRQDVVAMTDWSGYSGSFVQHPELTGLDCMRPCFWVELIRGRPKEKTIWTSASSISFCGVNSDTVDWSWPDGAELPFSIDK
Sequence of Hemagglutinin (Influenza A virus (A/Puerto Rico/8/1934(H1N1))) (P03452 whole entry): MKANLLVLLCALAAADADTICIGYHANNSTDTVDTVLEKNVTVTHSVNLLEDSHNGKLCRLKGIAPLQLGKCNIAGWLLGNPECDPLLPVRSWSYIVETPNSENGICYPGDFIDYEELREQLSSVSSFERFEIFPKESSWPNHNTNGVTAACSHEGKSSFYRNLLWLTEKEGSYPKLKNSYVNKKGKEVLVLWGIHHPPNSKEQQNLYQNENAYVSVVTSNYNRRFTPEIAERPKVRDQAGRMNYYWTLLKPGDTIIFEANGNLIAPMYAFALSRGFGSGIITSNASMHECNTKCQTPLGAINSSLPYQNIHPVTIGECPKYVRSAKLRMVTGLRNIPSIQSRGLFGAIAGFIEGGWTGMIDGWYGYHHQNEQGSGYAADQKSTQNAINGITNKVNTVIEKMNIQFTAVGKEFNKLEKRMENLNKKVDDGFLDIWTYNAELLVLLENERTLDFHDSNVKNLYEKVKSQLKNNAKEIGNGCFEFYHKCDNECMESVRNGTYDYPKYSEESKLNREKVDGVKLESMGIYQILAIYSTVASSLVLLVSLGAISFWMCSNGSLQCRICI
Sequence of Polymerase basic protein 2 (Influenza A virus (strain A/Puerto Rico/8/1934 H1N1)) (P03428 whole entry, looked up): as the sequence (P03428 whole entry) above

On to `O=c1oc2cc(O)cc(O)c2c2ccccc12`, for which, in data set [1], the Kd was 3.6 µM.

For the compound `CCC(CC)[C@H](NC(C)=O)[C@@H]1[C@H](O)[C@@H](C(=O)O)C[C@H]1NC(=N)N`, the inhibition result in data set [2] was “inactive”.

As to `C=C1[C@H](O)[C@@]2(C(=O)N1OC)/C(=C\CC)C=CC(=O)[C@H]2O`, the IC50 with OS-RC-2 is greater than 50 µM; with Influenza A virus [3], 21 µM; in the data set on HepG2, greater than 50 µM; in the data set on ACHN, greater than 50 µM; in the data set with 786-0 it was greater than 50 µM; with SGC-7901, greater than 50 µM. Also, the MIC (against Staphylococcus aureus; in data set [4]; against Escherichia coli; in data set [5]) was greater than 100 µg/mL in each case. In addition, the inhibition result in the data set with Cynodon dactylon and in the data set with Arabidopsis thaliana was “inactive” throughout.

On to `CC/C=C1/C=CC(=O)[C@@H](O)[C@]12C(=O)N(OC)[C@@](C)(OC)[C@@H]2O`, for which the result in the data set on Influenza A virus [6], with Influenza A virus [9], in the data set with Influenza A virus [16] and in the data set on Influenza A virus [19] was Active. In addition, the Activity result in the data set with Influenza A virus [7], in the data set on Influenza A virus [8], with Influenza A virus [10] and with Influenza A virus [13] was “Dose-dependent effect” each time. Further, the IC50 in the data set with OS-RC-2 was greater than 50 µM; in the data set with Influenza A virus [3], 1.6 µM; in the data set on Influenza A virus H3N2 it was 4.1 µM; in the data set with HepG2, greater than 50 µM; in the data set with ACHN it was greater than 50 µM; in the data set on 786-0, greater than 50 µM. Besides, the results for the IC50 with Influenza A virus [15], in the data set on SGC-7901 and in the data set with Influenza A virus [20] were 1.7 µM, greater than 50 µM and 5.5 µM, respectively. In addition, the inhibition result in data set [2] was “Active”. Moreover, the MIC (against Staphylococcus aureus; in data set [4]; in the data set on Escherichia coli; in data set [5]) was greater than 100 µg/mL in each case. For the same compound, the inhibition entry (in data set [11]; in [12]; in the data set on Cynodon dactylon; in the data set with Arabidopsis thaliana) was “inactive” in each case. In [14], the inhibition entry was “Dose-dependent effect”. The same compound had a dissociation constant (Kd) in data set [1] of 0.077 µM. Further, the cytotoxic concentration (CC50) in data set [17] was greater than 200 µM. In the data set with Influenza A virus [18], the result was inactive.
